# Active and inactive are the calls of the source. The calls are words filed in the database; no cut-off is given here.
# Key:
# [1] = Solubility in 25% aqueous ethanolic medium at 25 degC after 24 hrs by UV-VIS spectrometric method; format: physicochemical
# SK-OV-3 [2] = test: Induction of reactive oxygen species formation in human SKOV3 cells at 20 uM in presence of 200 J/cm'2 light by CM-H2DCFDA probe-based confocal microscopic method; format: functional, cell-based
# SK-OV-3 [3] = test: Induction of necrosis in human SKOV3 cells at 20 uM in absence of light by propidium iodide staining-based flow cytometric method (reference value: 7.03%); format: cell-based; conditions: sk-ov-3, 20 µM
# Outline: (§1)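 Unfixed SKOV-3 cells given 20 μM compound, with or without light (600-720 nm, 200 J/cm2). Harvested, PBS-washed, stained with propidium iodide (10 μg/mL) for 20 min. PI-positive membrane-damaged fraction measured by flow cytometry.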
# SK-OV-3 [4] = test: Cell cycle arrest in human SKOV3 cells assessed as accumulation at sub-G1 phase at 20 uM after 24 hrs in presence of 200 J/cm'2 light by propidium iodide staining-based flow cytometric method (reference value: 7%); format: functional
# [5] = Drug uptake in neoplastic tumor of FoxN1 nude mouse xenografted with human SKOV3 cells at 20 mg/kg administered intratumorally measured at 12 hrs by fluorescence microscopic method; format: ADME, organism-based, Neoplasm; conditions: in vivo, other
# Outline: (§2)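 Compound injected intratumorally into SKOV-3 xenograft-bearing nude mice. Tumours biopsied 12 h after administration, then sectioned. Sections DAPI-counterstained and examined for red compound fluorescence by fluorescence microscopy.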
# Homo sapiens [6] = species on record: Homo sapiens; test: Disruption of F-actin organization in human SKOV3 cells at 20 uM in presence of 200 J/cm'2 light by TRITC labeled phalloidin/DAPI staining-based confocal microscopic method; format: cell-based
# Outline: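 SKOV-3 cells on coverslips: untreated, 20 μM compound in the dark, or 20 μM compound plus irradiation (600-720 nm, 200 J/cm2). Fixed in 4% paraformaldehyde/PBS, permeabilised with 0.1% Triton X-100, stained with TRITC-phalloidin (1:50, 1 h). DAPI counterstain, confocal imaging.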
# SK-OV-3 [7] = test: Induction of reactive oxygen species formation in human SKOV3 cells at 20 uM in presence of 200 J/cm'2 light by CM-H2DCFDA probe-based flow cytometric method (reference value: <1%); format: functional
# SK-OV-3 [8] = test: Induction of necrosis in human SKOV3 cells at 20 uM in presence of 200 J/cm'2 light by propidium iodide staining-based flow cytometric method (reference value: 7.45%); format: functional; outline: as §1
# SK-OV-3 [9] = test: Disruption of mitochondrial membrane potential in human SKOV3 cells at 20 uM in presence of 200 J/cm'2 light by MitoTracker Red probe/Hoechst 33342 staining-based confocal microscopic method; format: functional, cell-based
# Outline: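 Control SKOV-3 cells and cells after photodynamic treatment (20 μM compound, 600-720 nm, 200 J/cm2) loaded with 200 nM MitoTracker Red CMXRos, 30 min at 37 °C. Formaldehyde-fixed, nuclear counterstain, confocal microscopy.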
# Homo sapiens [10] = species on record: Homo sapiens; test: Binding affinity to F-actin in human SKOV3 cells at 20 uM after 1 hr in presence of 200 J/cm'2 light by TRITC labeled phalloidin/DAPI staining-based confocal microscopic method
# SK-OV-3 [11] = test: Phototoxicity against human SKOV3 cells assessed as decrease in cell viability after 24 hrs in presence of 200 J/cm'2 light by MTT assay; format: functional, cell-based
# Outline: (§3)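 Cell lines given varied compound concentrations, then irradiated (600-750 nm source, 200 J/cm2 at 50 mW/cm2) or kept dark. Viability by MTT at 24 h after treatment; IC50 from the dose-response. Three independent experiments averaged.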
# MDA-MB-231 = test: Phototoxicity against human MDA-MB-231 cells assessed as decrease in cell viability after 24 hrs in presence of 200 J/cm'2 light by MTT assay; format: functional, cell-based; conditions: MDA-MB-231, light or radiation study; outline: as §3
# [12] = Photostability of compound; format: physicochemical
# [13] = Drug uptake in stromal cells of FoxN1 nude mouse xenografted with human SKOV3 cells at 20 mg/kg administered intratumorally measured at 12 hrs by fluorescence microscopic method; format: ADME, organism-based; conditions: in vivo, other; outline: as §2
# SK-OV-3 [14] = test: Cell cycle arrest in human SKOV3 cells assessed as accumulation at sub-G1 phase at 20 uM after 12 hrs in presence of 200 J/cm'2 light by propidium iodide staining-based flow cytometric method (reference value: 7%); format: functional
# Mus musculus [15] = test: Toxicity in FoxN1 nude mouse xenografted with human SKOV3 cells assessed as effect on liver morphology at 20 mg/kg, iv measured on day 14 in presence of 100 J/cm'2 light by hematoxylin-and-eosin staining-based assay; format: organism-based; conditions: in vivo
# Outline: (§4)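 3-4 million SKOV-3 cells injected subcutaneously into the flank of 6-8 week old FoxN1 nude mice (20-25 g). At tumour volumes of about 100-150 mm3, randomised into four groups of six: untreated, light only, compound only, and compound plus light. Compound given iv at 20 mg/Kg in physiological saline. Irradiation 24 h later at 100 J/cm2, 100 mW/cm2, 600-750 nm source, under ip ketamine (60 mg/Kg)/xylazine (8 mg/Kg). Tumour volume by calipers, V=LW2/2, followed over two weeks. Tissues processed for H&E histology.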
# [16] = Induction of singlet oxygen generation in methanol at 3 uM in presence of light by DPBF-based chemical trapping method; format: functional
# SK-OV-3 [17] = test: Antitumor activity against human SKOV3 cells xenografted in FoxN1 nude mouse assessed as disappearance of scar at site of tumor at 20 mg/kg, iv measured up to day 14 in presence of 100 J/cm'2 light; format: functional, organism-based; outline: as §4
# IMR-32 = test: Phototoxicity against human IMR32 cells assessed as decrease in cell viability after 24 hrs in presence of 200 J/cm'2 light by MTT assay; format: functional, cell-based; conditions: IMR-32, light or radiation study; outline: as §3
# Mus musculus [18] = test: Toxicity in FoxN1 nude mouse xenografted with human SKOV3 cells assessed as effect on lung morphology at 20 mg/kg, iv measured on day 14 in presence of 100 J/cm'2 light by hematoxylin-and-eosin staining-based assay; format: organism-based; conditions: in vivo; outline: as §4
# [19] = Dark toxicity in human SKOV3 cells assessed as alteration in cell morphology by phase-contrast microscopic method; format: cell-based; conditions: sk-ov-3
# Outline: (§5)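 SKOV-3 cells given compound, kept dark or irradiated (200 J/cm2, 50 mW/cm2). Morphology examined by phase-contrast microscopy (100X).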
# [20] = Drug uptake in fibrous tissue cells of FoxN1 nude mouse xenografted with human SKOV3 cells at 20 mg/kg administered intratumorally measured at 12 hrs by fluorescence microscopic method; format: ADME, organism-based; conditions: in vivo, other; outline: as §2
# SK-OV-3 [21] = test: Cell cycle arrest in human SKOV3 cells assessed as accumulation at sub-G1 phase at 20 uM after 12 hrs in absence of light by propidium iodide staining-based flow cytometric method (reference value: 2.2%); conditions: sk-ov-3, 12 h
# MCF7 = test: Phototoxicity against human MCF7 cells assessed as decrease in cell viability after 24 hrs in presence of 200 J/cm'2 light by MTT assay; format: functional, cell-based; conditions: MCF7, light or radiation study; outline: as §3
# SK-OV-3 [22] = test: Antitumor activity against human SKOV3 cells xenografted in FoxN1 nude mouse assessed as decrease in tumor volume at 20 mg/kg, iv measured up to day 14 in presence of 100 J/cm'2 light; format: functional, organism-based; outline: as §4
# Mus musculus [23] = test: Toxicity in FoxN1 nude mouse xenografted with human SKOV3 cells assessed as effect on skin around peritumoral area at 20 mg/kg, iv measured up to day 14 in presence of 100 J/cm'2 light; format: organism-based; conditions: in vivo; outline: as §4
# SK-OV-3 [24] = test: Phototoxicity in human SKOV3 cells assessed as alteration in cell morphology in presence of 200 J/cm'2 light by phase-contrast microscopic method; format: functional, cell-based; outline: as §5
# [25] = Drug uptake in mitochondria of human SKOV3 cells at 20 uM after 1 hr in presence of 200 J/cm'2 light by MitoTracker Red probe/Hoechst 33342 staining-based confocal microscopic method; format: ADME; conditions: sk-ov-3, 1 h
# [26] = Drug uptake in human SKOV3 cells at 20 uM after 1 hr in presence of 200 J/cm'2 light by Hoechst 33342 staining-based confocal microscopic method; format: ADME, cell-based; conditions: sk-ov-3, 1 h
# Outline: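 SKOV-3 cells on chambered glass slides incubated with 20 μM compound for 1 h. Rinsed with PBS, stained with Hoechst 33342 (1 μg/mL), imaged by confocal microscopy.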
# Mus musculus [27] = test: Toxicity in FoxN1 nude mouse xenografted with human SKOV3 cells assessed as effect on kidney morphology at 20 mg/kg, iv measured on day 14 in presence of 100 J/cm'2 light by hematoxylin-and-eosin staining-based assay; format: organism-based; conditions: in vivo; outline: as §4
# SK-OV-3 [28] = test: Antitumor activity against human SKOV3 cells xenografted in FoxN1 nude mouse assessed as elimination of neoplastic cells in tumor at 20 mg/kg, iv measured on day 14 in presence of 100 J/cm'2 light by hematoxylin-and-eosin staining-based assay; format: functional, organism-based; outline: as §4
# Mus musculus [29] = test: Toxicity in FoxN1 nude mouse xenografted with human SKOV3 cells assessed as effect on heart morphology at 20 mg/kg, iv measured on day 14 in presence of 100 J/cm'2 light by hematoxylin-and-eosin staining-based assay; format: organism-based; conditions: in vivo; outline: as §4
# SK-OV-3 [30] = test: Induction of reactive oxygen species formation in human SKOV3 cells at 20 uM in absence of light by CM-H2DCFDA probe-based confocal microscopic method; format: cell-based; conditions: sk-ov-3, 20 µM
# Mus musculus [31] = test: Toxicity in FoxN1 nude mouse xenografted with human SKOV3 cells assessed as effect on spleen morphology at 20 mg/kg, iv measured on day 14 in presence of 100 J/cm'2 light by hematoxylin-and-eosin staining-based assay; format: organism-based; conditions: in vivo; outline: as §4
structure (smiles),measurement,setting,value
Oc1cccc(-c2c3nc(c(-c4cccc(O)c4)c4ccc([nH]4)c(-c4cccc(O)c4)c4nc(c(-c5cccc(O)c5)c5ccc2[nH]5)CC4)C=C3)c1 [TEMOPORFIN],solubility at 24 h,[1],600 µM
Oc1ccc(-c2c3nc(c(-c4ccc(O)c(O)c4)c4ccc([nH]4)c(-c4ccc(O)c(O)c4)c4nc(c(-c5ccc(O)c(O)c5)c5ccc2[nH]5)CC4)C=C3)cc1O,Activity,SK-OV-3 [2],Active
same,Activity,SK-OV-3 [3],8.98%
same,Activity,SK-OV-3 [4],76.7%
same,Drug uptake,[5],Active
same,Activity,Homo sapiens [6],Active
same,Activity,SK-OV-3 [7],73%
same,Activity,SK-OV-3 [8],79.48%
same,Activity,SK-OV-3 [9],Active
same,Activity,Homo sapiens [10],Active
same,solubility at 24 h,[1],3640 µM
same,Activity,SK-OV-3 [11],Dose-dependent effect
same,IC50,"SK-OV-3 [11]; SK-OV-3, light or radiation study",11.2 µM
same,IC50,MDA-MB-231,6.1 µM
same,Stability,[12],Stable
same,Drug uptake,[13],Not Active
same,Activity,SK-OV-3 [14],59.6%
same,Activity,Mus musculus [15],Non-Toxic
same,Activity,[16],80%
same,Activity,SK-OV-3 [17],Active
same,IC50,IMR-32,3.5 µM
same,Activity,Mus musculus [18],Non-Toxic
same,Activity,[19],Non-Toxic
same,Drug uptake,[20],Not Active
same,Activity,SK-OV-3 [21],1%
same,IC50,MCF7,4.4 µM
same,Activity,SK-OV-3 [22],Active
same,Activity,Mus musculus [23],Non-Toxic
same,Activity,SK-OV-3 [24],Active
same,Drug uptake,[25],Active
same,Drug uptake,[26],Active
same,Activity,Mus musculus [27],Non-Toxic
same,Activity,SK-OV-3 [28],Active
same,Activity,Mus musculus [29],Non-Toxic
same,Activity,SK-OV-3 [30],Non-Toxic
same,Activity,Mus musculus [31],Non-Toxic
